Assay results taken from ChEMBL document CHEMBL4364257, “Discovery of novel Bcr-AblT315I inhibitors with flexible linker. Part 1: Confirmation optimization of phenyl-1H-indazol-3-amine as hinge binding moiety” (Eur J Med Chem, 2019).

What was measured:
K562 = assay: Antiproliferative activity against human BCR/ABL positive K562 cells assessed as growth inhibition measured after 48 hrs by MTT assay; format: functional, cell-based; conditions: K562, 48 h
How it was run: (§1)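 K562 and K562R (T315I) cells grown in RPMI 1640 + 10% FBS; 2500 cells/well seeded, 12 h at 37 °C, 5% CO2, then compounds at indicated final concentrations for 48 h. MTT 0.5 mg/mL final, 4 h at 37 °C; supernatant removed, DMSO added, absorbance at 490 nm. IC50 calculated from inhibition ratios.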

Bcr/Abl fusion protein [1] = target: Bcr/Abl fusion protein (Homo sapiens, UniProt P00519, T315I); assay: Inhibition of BCR/ABL T315I mutant (unknown origin) measured after 60 mins in presence of ATP by ADP-Glo kinase assay; format: protein assay
Bcr/Abl fusion protein [2] = target: Bcr/Abl fusion protein (Homo sapiens, UniProt P00519); assay: Inhibition of wild type BCR/ABL (unknown origin) measured after 60 mins in presence of ATP by ADP-Glo kinase assay; format: protein assay
K-562R = assay: Antiproliferative activity against human K562R cells expressing BCR/ABL T315I mutant assessed as growth inhibition measured after 48 hrs by MTT assay; format: functional, cell-based; how it was run: as §1
HEK293 = assay: Cytotoxicity against human HEK293 cells upto 150 uM measured after 48 hrs by MTT assay; format: cell-based; conditions: hek293, 48 h
How it was run: (§2)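 Normal human cells (EA.hy926, Hek293) kept in DMEM + 10% FBS; 2500 cells/well, 12 h preincubation at 37 °C, 5% CO2; compound added at indicated final concentrations for 48 h. MTT at 0.5 mg/mL final for 4 h, formazan dissolved in DMSO, absorbance read at 490 nm.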

[3] = target: Bcr/Abl fusion protein (Homo sapiens) (UniProt P00519+P11274); assay: Inhibition of BCR/ABL phosphorylation in human K562 cells measured after 4 hrs by Western blot analysis; format: cell-based
How it was run: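 K562 cells exposed to DMSO vehicle or drug for 4 h, lysed in SDS sample buffer, BCA-normalized; equal protein run on SDS-PAGE, transferred to PVDF, blocked in 5% milk/TBS-0.1% Tween-20. Probed overnight at 4 °C for Bcr-Abl, p-Bcr-Abl, actin; HRP secondaries 2 h at room temperature; ECL detection.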

[4] = target: Tyrosine-protein kinase HCK (Homo sapiens, UniProt P08631); assay: Inhibition of human recombinant N-terminal GST tagged HCK (230 to 497 residues) expressed in baculovirus infected Sf9 cells using poly (Glu,Tyr) 4:1 as substrate measured after 60 mins in presence of ATP by ADP-Glo kinase assay
Tyrosine-protein kinase HCK, sequence (P08631 whole entry, the tested form may be a part): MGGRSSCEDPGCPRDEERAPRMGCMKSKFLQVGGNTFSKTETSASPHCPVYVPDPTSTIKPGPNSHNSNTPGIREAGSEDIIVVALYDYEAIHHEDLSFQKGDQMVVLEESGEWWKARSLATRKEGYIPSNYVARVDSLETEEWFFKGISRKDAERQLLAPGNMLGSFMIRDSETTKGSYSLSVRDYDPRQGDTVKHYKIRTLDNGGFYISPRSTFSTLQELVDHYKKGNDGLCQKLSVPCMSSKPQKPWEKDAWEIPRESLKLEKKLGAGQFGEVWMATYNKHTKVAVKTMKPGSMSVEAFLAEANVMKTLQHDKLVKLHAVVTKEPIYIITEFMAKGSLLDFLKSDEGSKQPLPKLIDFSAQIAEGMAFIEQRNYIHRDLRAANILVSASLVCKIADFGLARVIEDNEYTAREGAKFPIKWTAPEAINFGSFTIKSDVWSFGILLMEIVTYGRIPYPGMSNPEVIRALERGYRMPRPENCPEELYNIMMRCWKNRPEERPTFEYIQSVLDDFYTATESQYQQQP
How it was run: (§3)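 ADP-Glo luminescence format: kinase with substrate/ATP mix and inhibitor in 40 mM Tris pH 7.4, 10 mM MgCl2, 0.1 mg/mL BSA, 1 mM DTT, 60 min at 30 °C. ADP-Glo reagent 40 min at room temperature to stop and deplete ATP, then detection reagent 30 min; luminescence read.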

[5] = target: Proto-oncogene tyrosine-protein kinase Src (Homo sapiens, UniProt P12931); assay: Inhibition of human recombinant full length N-terminal GST tagged SRC expressed in Escherichia coli using KVEKIGEGTYGVVYK-amide as substrate measured after 60 mins in presence of ATP by ADP-Glo kinase assay; how it was run: as §3
Proto-oncogene tyrosine-protein kinase Src, sequence (P12931 2-536 limits assumed): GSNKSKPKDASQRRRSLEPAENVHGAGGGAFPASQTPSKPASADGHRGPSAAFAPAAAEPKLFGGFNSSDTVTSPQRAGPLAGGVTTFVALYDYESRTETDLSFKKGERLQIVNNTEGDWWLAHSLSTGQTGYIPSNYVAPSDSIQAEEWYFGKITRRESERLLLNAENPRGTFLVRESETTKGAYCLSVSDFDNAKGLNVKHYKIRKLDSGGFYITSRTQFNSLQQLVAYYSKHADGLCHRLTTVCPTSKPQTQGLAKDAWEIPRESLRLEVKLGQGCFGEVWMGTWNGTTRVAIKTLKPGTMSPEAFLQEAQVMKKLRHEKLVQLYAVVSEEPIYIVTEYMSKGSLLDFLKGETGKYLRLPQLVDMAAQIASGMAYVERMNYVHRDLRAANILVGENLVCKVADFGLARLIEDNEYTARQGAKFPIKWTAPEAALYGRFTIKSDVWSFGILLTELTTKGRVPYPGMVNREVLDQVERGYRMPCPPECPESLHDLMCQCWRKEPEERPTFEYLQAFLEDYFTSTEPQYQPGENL

EA.hy 926 = assay: Cytotoxicity against human EAhy926 cells upto 150 uM measured after 48 hrs by MTT assay; format: cell-based; conditions: ea.hy 926, 48 h; how it was run: as §2
[6] = target: Mitogen-activated protein kinase 14 (Homo sapiens, UniProt Q16539); assay: Inhibition of human recombinant full length N-terminal GST tagged p38alpha expressed in baculovirus infected Sf9 cells using p38 peptide as substrate measured after 60 mins in presence of ATP by ADP-Glo kinase assay; how it was run: as §3
Mitogen-activated protein kinase 14, sequence (Q16539 whole entry): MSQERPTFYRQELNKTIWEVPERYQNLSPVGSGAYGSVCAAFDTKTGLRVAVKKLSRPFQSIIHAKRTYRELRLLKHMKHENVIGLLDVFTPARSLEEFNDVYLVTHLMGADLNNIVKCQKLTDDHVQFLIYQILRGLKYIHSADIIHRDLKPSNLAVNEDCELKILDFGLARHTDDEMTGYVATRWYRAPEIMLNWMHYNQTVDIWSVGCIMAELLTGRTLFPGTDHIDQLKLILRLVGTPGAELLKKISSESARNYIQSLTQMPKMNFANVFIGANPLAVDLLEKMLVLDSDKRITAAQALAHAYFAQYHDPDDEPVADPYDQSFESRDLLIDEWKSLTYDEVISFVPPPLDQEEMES

SMILES | IC50 (K562) [µM] | IC50 (Bcr/Abl fusion protein [1]) [µM] | IC50 (Bcr/Abl fusion protein [2]) [µM] | also measured
Nc1n[nH]c2cc(-c3ccc(C(=O)N4CCN(C(=O)c5ccc(Cl)c(C(F)(F)F)c5)CC4)cc3)ccc12 | 4.84 | 5.33 | 1.99 | 
Cc1ccc(C(=O)NCCNC(=O)c2ccc(-c3ccc4c(N)n[nH]c4c3)cc2)cc1 | 1.45 | 4.3 | 0.38 | 
Nc1n[nH]c2cc(-c3ccc(C(=O)NCCNC(=O)c4ccc(Br)cc4)cc3)ccc12 | 14 | 2.68 | 2.16 | 
Cc1ccc(C(=O)N2CCN(C(=O)c3ccc(-c4ccc5c(N)n[nH]c5c4)cc3)CC2)cc1 | 59.3 | 3.72 | 32.2 | 
Cc1ccc(NC(=O)c2ccc(CN3CCN(C)CC3)cc2)cc1Nc1nccc(-c2cccnc2)n1 [IMATINIB] | 4.26 |  |  | IC50 (K-562R): 90 µM
Cc1ccc(C(=O)NCCNC(=O)c2ccc(-c3cccc4[nH]nc(N)c34)cc2)cc1 | 5.93 |  |  | 
Cc1ccc(C(=O)N2CCN(C(=O)c3ccc(-c4cccc5[nH]nc(N)c45)cc3)CC2)cc1 | > 150 | 179 | 5.85 | 
Nc1n[nH]c2cccc(-c3ccc(C(=O)NCCNC(=O)c4ccc(Br)cc4)cc3)c12 | > 150 | 94.8 | 31.6 | 
CN(C)c1ccc(C(=O)NCCNC(=O)c2ccc(-c3ccc4c(N)n[nH]c4c3)cc2)cc1 | 7.52 | 0.29 | 3.45 | 
Nc1n[nH]c2cc(-c3ccc(C(=O)NCCNC(=O)c4ccc(Cl)c(C(F)(F)F)c4)cc3)ccc12 | 1.65 | 0.17 | 0.043 | Activity (HEK293): Non-Toxic; inhibition [3]: Dose-dependent effect; IC50 [4]: > 100 µM; IC50 [5]: 15.1 µM; Activity (EA.hy 926): Non-Toxic; IC50 (K-562R): 5.42 µM; IC50 [6]: 34.5 µM
Nc1n[nH]c2cc(-c3ccc(C(=O)N4CCN(C(=O)c5ccc(F)cc5)CC4)cc3)ccc12 | 39.1 | 8.6 | 2.34 | 
Nc1n[nH]c2cccc(-c3ccc(C(=O)NCCNC(=O)c4ccc(F)cc4)cc3)c12 | 9.49 | 38.5 | 1.35 | 
CN(C)c1ccc(C(=O)NCCNC(=O)c2ccc(-c3cccc4[nH]nc(N)c34)cc2)cc1 | > 150 | 76.8 | 5.75 | 
Nc1n[nH]c2cc(-c3ccc(C(=O)NCCNC(=O)c4ccc(F)cc4)cc3)ccc12 | 13.4 | 61.2 | 2.45 | 
CN(C)c1ccc(C(=O)N2CCN(C(=O)c3ccc(-c4cccc5[nH]nc(N)c45)cc3)CC2)cc1 | > 150 | 86.1 | 4.28 | 
Nc1n[nH]c2cccc(-c3ccc(C(=O)NCCNC(=O)c4ccc(Cl)c(C(F)(F)F)c4)cc3)c12 | 17.1 | 20 | 0.11 | 
Nc1n[nH]c2cccc(-c3ccc(C(=O)N4CCN(C(=O)c5ccc(Br)cc5)CC4)cc3)c12 | 9.25 | 1.5 | 7.12 | 
Nc1n[nH]c2cccc(-c3ccc(C(=O)N4CCN(C(=O)c5ccc(Cl)c(C(F)(F)F)c5)CC4)cc3)c12 | 4.9 | 2.08 | 10.7 | 
Nc1n[nH]c2cccc(-c3ccc(C(=O)N4CCN(C(=O)c5ccc(F)cc5)CC4)cc3)c12 | 102 | 20.9 | 17.6 | 
CN(C)c1ccc(C(=O)N2CCN(C(=O)c3ccc(-c4ccc5c(N)n[nH]c5c4)cc3)CC2)cc1 | 61.2 | 6.23 | 2.54 | 
Nc1n[nH]c2cc(-c3ccc(C(=O)N4CCN(C(=O)c5ccc(Br)cc5)CC4)cc3)ccc12 | 11.3 | 31.9 | 6.28 | 
